Assay results taken from ChEMBL document CHEMBL4689842, “EUbOPEN Chemogenomics Library wave 1” (2021).
Several values for one entry are separate records, joined by “and”; a condition that tells them apart may be missing. Equal entries are not always repeated.

Test system: HEK-293T
Experiment: Multiplex assay against HEK293T;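 for Population Tubulin-Different-Phenotype (%): share of the cells with healthy nuclei that show this phenotype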
Format: toxicity, cell-based
Conditions: human
In short: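 Compound was added to live cells that had been stained at seeding with Hoechst33342, BioTracker Green Microtubule Cytoskeleton Dye, MitoTracker Red and Annexin V Alexa Fluor 680, and imaging followed on a CQ1 microscope at 37°C and 5% CO2. CellPathfinder machine-learning gating divided cells into Hoechst high-intensity objects or normal cells, normal cells into healthy, pyknosed or fragmented nuclei, and pyknosed cells into mitotic or apoptotic. Tubulin, mitochondrial-mass and membrane-permeability phenotypes are per cents of healthy-nucleus cells.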

[1] = 12 h, 1 µM, compound concentration 1 uM, replicate 1
[2] = 12 h, 1 µM, compound concentration 1 uM, replicate 2
[3] = 12 h, 10 µM, compound concentration 10 uM, replicate 1
[4] = 12 h, 10 µM, compound concentration 10 uM, replicate 2
[5] = 24 h, 1 µM, compound concentration 1 uM, replicate 1
[6] = 24 h, 1 µM, compound concentration 1 uM, replicate 2
[7] = 24 h, 10 µM, compound concentration 10 uM, replicate 1
[8] = 24 h, 10 µM, compound concentration 10 uM, replicate 2
[9] = 48 h, 10 µM, compound concentration 10 uM, replicate 1
[10] = 48 h, 10 µM, compound concentration 10 uM, replicate 2

COc1cc2nccc(Oc3ccc(NC(=O)Nc4cc(C)on4)c(Cl)c3)c2cc1OC.O
Population Apoptotic (%) [1]: 28% and 23% | Population Fragmented Nuclei (%) [1]: 14% | Population Healthy Nuclei (%) [1]: 55% and 71% | Population Hoechst High Intensity Objects (%) [1]: 12% and 10% | Population Mitotic Cells (%) [1]: 72% and 76% | Population Normal (%) [1]: 87% and 89% | Population Pyknosed Nuclei (%) [1]: 30% and 14% | Total Cell Count [1]: 660 and 667 | Population Apoptotic (%) [2]: 18% and 12% | Population Fragmented Nuclei (%) [2]: 3% and 9% | Population Healthy Nuclei (%) [2]: 86% | Population Hoechst High Intensity Objects (%) [2]: 2% | Population Mitotic Cells (%) [2]: 81% and 87% | Population Normal (%) [2]: 97% | Population Pyknosed Nuclei (%) [2]: 10% and 4% | Total Cell Count [2]: 918 and 1845 | Population Apoptotic (%) [3]: 82% | Population Fragmented Nuclei (%) [3]: 11% | Population Healthy Nuclei (%) [3]: 21% | Population Hoechst High Intensity Objects (%) [3]: 13% | Population Membrane Permeable-Phenotype (%) [3]: 2% | Population Mitochondria Different-Phenotype (%) [3]: 100% | Population Mitotic Cells (%) [3]: 17% | Population Normal (%) [3]: 86% | Population Tubulin-Different-Phenotype (%) [3]: 97% | Total Cell Count [3]: 260 | Population Apoptotic (%) [4]: 59% | Population Fragmented Nuclei (%) [4]: 3% | Population Healthy Nuclei (%) [4]: 30% | Population Hoechst High Intensity Objects (%) [4]: 1% | Population Membrane Permeable-Phenotype (%) [4]: 8% | Population Mitochondria Different-Phenotype (%) [4]: 88% | Population Mitotic Cells (%) [4]: 40% | Population Normal (%) [4]: 98% | Population Pyknosed Nuclei (%) [4]: 66% | Population Tubulin-Different-Phenotype (%) [4]: 94% | Total Cell Count [4]: 226 | Population Apoptotic (%) [5]: 39% and 22% | Population Fragmented Nuclei (%) [5]: 14% and 17% | Population Healthy Nuclei (%) [5]: 63% and 74% | Population Hoechst High Intensity Objects (%) [5]: 11% and 8% | Population Membrane Permeable-Phenotype (%) [5]: 10% | Population Mitotic Cells (%) [5]: 60% and 77% | Population Normal (%) [5]: 88% and 92% | Population Pyknosed Nuclei (%) [5]: 22% and 8% | Total Cell Count [5]: 680 and 875 | Population Healthy Nuclei (%) [6]: 89% and 68% | Population Hoechst High Intensity Objects (%) [6]: 4% and 3% | Population Membrane Permeable-Phenotype (%) [6]: 14% and 8% | Population Mitotic Cells (%) [6]: 81% and 95% | Population Normal (%) [6]: 95% and 96% | Population Apoptotic (%) [7]: 89% | Population Fragmented Nuclei (%) [7]: 12% | Population Healthy Nuclei (%) [7]: 30% | Population Hoechst High Intensity Objects (%) [7]: 14% | Population Membrane Permeable-Phenotype (%) [7]: 3% | Population Mitochondria Different-Phenotype (%) [7]: 100% | Population Mitotic Cells (%) [7]: 10% | Population Normal (%) [7]: 85% | Population Pyknosed Nuclei (%) [7]: 56% | Population Tubulin-Different-Phenotype (%) [7]: 100% | Total Cell Count [7]: 253 | Population Apoptotic (%) [8]: 76% | Population Fragmented Nuclei (%) [8]: 2% | Population Healthy Nuclei (%) [8]: 50% | Population Hoechst High Intensity Objects (%) [8]: 1% | Population Membrane Permeable-Phenotype (%) [8]: 2% | Population Mitochondria Different-Phenotype (%) [8]: 98% | Population Mitotic Cells (%) [8]: 23% | Population Normal (%) [8]: 98% | Population Pyknosed Nuclei (%) [8]: 47% | Population Tubulin-Different-Phenotype (%) [8]: 97% | Total Cell Count [8]: 258 | Population Apoptotic (%) [9]: 73% | Population Fragmented Nuclei (%) [9]: 14% | Population Healthy Nuclei (%) [9]: 40% | Population Hoechst High Intensity Objects (%) [9]: 11% | Population Membrane Permeable-Phenotype (%) [9]: 2% | Population Mitochondria Different-Phenotype (%) [9]: 96% | Population Mitotic Cells (%) [9]: 26% | Population Normal (%) [9]: 88% | Population Pyknosed Nuclei (%) [9]: 45% | Population Tubulin-Different-Phenotype (%) [9]: 98% | Total Cell Count [9]: 272 | Population Apoptotic (%) [10]: 83% | Population Fragmented Nuclei (%) [10]: 3% | Population Healthy Nuclei (%) [10]: 72% | Population Hoechst High Intensity Objects (%) [10]: 2% | Population Membrane Permeable-Phenotype (%) [10]: 1% | Population Mitochondria Different-Phenotype (%) [10]: 91% | Population Mitotic Cells (%) [10]: 16% | Population Normal (%) [10]: 97% | Population Pyknosed Nuclei (%) [10]: 23% | Total Cell Count [10]: 292

CCOCCn1cc(C(=O)Nc2ccc(-n3nc(-c4cccnc4)cc3C(F)(F)F)cn2)ccc1=O [BI 1935]
Population Fragmented Nuclei (%) [3]: 15% and 16% and 10% | Population Healthy Nuclei (%) [3]: 27% and 50% and 70% | Population Hoechst High Intensity Objects (%) [3]: 20% and 15% and 10% | Population Membrane Permeable-Phenotype (%) [3]: 6% | Population Mitotic Cells (%) [3]: 30% and 78% and 83% | Population Normal (%) [3]: 80% and 84% and 89% | Total Cell Count [3]: 285 and 667 and 651 | Population Fragmented Nuclei (%) [4]: 3% and 7% | Population Healthy Nuclei (%) [4]: 29% and 84% and 87% | Population Membrane Permeable-Phenotype (%) [4]: 3% and 10% and 2% | Population Mitotic Cells (%) [4]: 71% and 84% and 95% | Population Normal (%) [4]: 91% and 96% and 97% | Population Fragmented Nuclei (%) [7]: 20% and 16% and 10% | Population Healthy Nuclei (%) [7]: 33% and 62% and 81% | Population Hoechst High Intensity Objects (%) [7]: 18% and 14% | Population Mitotic Cells (%) [7]: 29% and 75% and 80% | Population Normal (%) [7]: 81% and 85% | Total Cell Count [7]: 309 and 632 and 787 | Population Healthy Nuclei (%) [8]: 43% and 88% and 71% | Population Hoechst High Intensity Objects (%) [8]: 2% and 4% | Population Mitotic Cells (%) [8]: 53% and 88% and 98% | Population Normal (%) [8]: 97% and 95% | Population Apoptotic (%) [9]: 59% | Population Fragmented Nuclei (%) [9]: 22% | Population Healthy Nuclei (%) [9]: 33% | Population Hoechst High Intensity Objects (%) [9]: 17% | Population Membrane Permeable-Phenotype (%) [9]: 2% | Population Mitochondria Different-Phenotype (%) [9]: 89% | Population Mitotic Cells (%) [9]: 40% | Population Normal (%) [9]: 82% | Population Pyknosed Nuclei (%) [9]: 44% | Population Tubulin-Different-Phenotype (%) [9]: 93% | Total Cell Count [9]: 341 | Population Apoptotic (%) [10]: 33% | Population Fragmented Nuclei (%) [10]: 4% | Population Healthy Nuclei (%) [10]: 61% | Population Hoechst High Intensity Objects (%) [10]: 4% | Population Membrane Permeable-Phenotype (%) [10]: 6% | Population Mitochondria Different-Phenotype (%) [10]: 55% | Population Mitotic Cells (%) [10]: 66% | Population Normal (%) [10]: 95% | Population Pyknosed Nuclei (%) [10]: 33% | Population Tubulin-Different-Phenotype (%) [10]: 79% | Total Cell Count [10]: 283
